From EPA's CvTdb concentration-time database

Key:
[1] = test system: human; assay: concentration in blood after dosing; negative times count back from the end of exposure; settings: dosed: trichloroethylene, 100 ppm, inhalation, duration: 4 hr, person
How it was run: (§1)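 Data points giving concentration or amount against time came from published in vivo toxicokinetic studies and from two structured collections. PubMed searching, classifier screening and manual review located the studies. Most points were digitised from plot screenshots using WebPlotDigitizer, the rest were copied from tables, and all keep their reported units.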

[2] = test system: Rat; assay: concentration in plasma after dosing; settings: dosed: 2-Hydroxy-4-methoxybenzophenone, 100 mg/kg, oral, Female, F344
[3] = test system: Mouse; assay: concentration in plasma after dosing; settings: 0.25 h; dosed: 2-Hydroxy-4-methoxybenzophenone; 50 mg/kg; iv; Female; B6C3F1
[4] = test system: Rat; assay: concentration in plasma after dosing; settings: dosed: 2-Hydroxy-4-methoxybenzophenone, 250 mg/kg, oral, Male, F344
[5] = test system: Mouse; assay: concentration in plasma after dosing; settings: 0.25 h; dosed: 2-Hydroxy-4-methoxybenzophenone; 50 mg/kg; iv; Male; B6C3F1
[6] = test system: Rat; assay: concentration in plasma after dosing; settings: dosed: 2-Hydroxy-4-methoxybenzophenone, 250 mg/kg, oral, Male, F344; remark: listed apart in the source
[7] = test system: Rat; assay: concentration in plasma after dosing; settings: 6 h; dosed: Primidone; 80 mg/kg; oral; Male; F344
[8] = test system: Rat; assay: concentration in plasma after dosing; settings: 9 h; dosed: Primidone; 130 mg/kg; oral; Female; F344
[9] = test system: Rat; assay: concentration in plasma after dosing; settings: 12 h; dosed: Primidone; 130 mg/kg; oral; Female; F344
[10] = test system: Rat; assay: concentration in brain after dosing; settings: 0.5 h; dosed: alpha-Thujone; 25 mg/kg; oral; Male; Harlan Sprague Dawley
[11] = test system: Rat; assay: concentration in brain after dosing; settings: 6 h; dosed: alpha-Thujone; 50 mg/kg; oral; Female; Harlan Sprague Dawley
[12] = test system: Rat; assay: concentration in brain after dosing; settings: 6 h; dosed: alpha-Thujone; 50 mg/kg; oral; Female; Harlan Sprague Dawley; remark: listed apart in the source
[13] = test system: Rat; assay: concentration in brain after dosing; settings: 5 min; dosed: alpha-Thujone; 25 mg/kg; oral; Male; Harlan Sprague Dawley
[14] = test system: Rat; assay: concentration in plasma after dosing; settings: 3 h; dosed: alpha-Thujone; 50 mg/kg; oral; Female; Harlan Sprague Dawley
[15] = test system: Rat; assay: concentration in plasma after dosing; settings: 2 min; dosed: alpha-Thujone; 50 mg/kg; oral; Male; Harlan Sprague Dawley
[16] = test system: Rat; assay: concentration in plasma after dosing; settings: 3 h; dosed: alpha-Thujone; 25 mg/kg; oral; Female; Harlan Sprague Dawley
[17] = test system: Rat; assay: concentration in plasma after dosing; settings: 3 h; dosed: alpha-Thujone; 50 mg/kg; oral; Female; Harlan Sprague Dawley; remark: listed apart in the source
[18] = test system: Rat; assay: concentration in plasma after dosing; settings: 10 min; dosed: alpha-Thujone; 25 mg/kg; oral; Male; Harlan Sprague Dawley
[19] = test system: Rat; assay: concentration in liver after dosing; settings: 48 h; dosed: Perfluorohexane-1-sulphonic acid – potassium salt; 16 mg/kg; oral; Female; Harlan Sprague Dawley
[20] = test system: Rat; assay: concentration in brain after dosing; settings: 24 h; dosed: Perfluorohexane-1-sulphonic acid – potassium salt; 16 mg/kg; oral; Female; F344
[21] = test system: Rat; assay: concentration in kidney after dosing; settings: 1200 h; dosed: Perfluorohexane-1-sulphonic acid – potassium salt; 16 mg/kg; oral; Male; Harlan Sprague Dawley
[22] = test system: Rat; assay: concentration in kidney after dosing; settings: dosed: Perfluorohexane-1-sulphonic acid – potassium salt, 16 mg/kg, oral
[23] = test system: Rat; assay: concentration in kidney after dosing; settings: 528 h; dosed: Perfluorohexane-1-sulphonic acid – potassium salt; 16 mg/kg; oral; Female; F344
[24] = test system: Rat; assay: concentration in plasma after dosing; settings: 40 h; dosed: Pyridine; 100 mg/kg; oral; Male; F344
[25] = test system: Rat; assay: concentration in plasma after dosing; settings: 20 min; dosed: Pyridine; 10 mg/kg; oral; Female; Harlan Sprague-Dawley
[26] = test system: dog; assay: concentration in urine after dosing; settings: dosed: trichloroethylene, 100 ppm, inhalation, duration: 6 hr, male, beagle
How it was run: as §1

[27] = test system: human; assay: concentration in urine after dosing; settings: dosed: trichloroethylene, inhalation, duration: 2 hr - 20 min
How it was run: as §1

OCC(Cl)(Cl)Cl [trichloroethanol (free)]
[1]
Settings	concentration in blood [ng/mL]
0.2798 h	3060
0.518 h	2980
1.034 h	2890
2.025 h	2710
4.029 h	2290
5.972 h	2030
7.955 h	1690
9.937 h	1480
11.96 h	1270
13.96 h	1070
15.94 h	1010
17.94 h	738

[1], during exposure
Settings	concentration in blood [ng/mL]
-58 s	2860
-3.486 h	220
-3.013 h	632
-2.028 h	1480
-0.9832 h	2280

O=C(c1ccccc1)c1ccc(O)cc1O [2,4-Dihydroxybenzophenone]
Settings	concentration in plasma [ng/mL]
[2], 3 h	67.4
[2], 10 min	58.3
[4], 0.25 h	33
[4], 4 h	90.4
[6], 0.5 h	888
[6], 10 h	75.5

Settings	concentration in plasma [ng/mL]
[3]	1260
[5]	1940

CCC1(c2ccccc2)C(=O)NCNC1=O [Primidone]
Settings	concentration in plasma [ng/mL]
[7]	13000
[8]	52500
[9]	3100

CC(C)[C@]12CC(=O)[C@H](C)[C@H]1C2 [alpha-Thujone]
Settings	concentration in brain [ng/g]	concentration in plasma [ng/mL]
[10]	883	–
[11]	42.5	–
[12]	165	–
[13]	1220	–
[14]	–	201
[15]	–	152
[16]	–	176
[17]	–	303
[18]	–	872

O=S(=O)([O-])C(F)(F)C(F)(F)C(F)(F)C(F)(F)C(F)(F)C(F)(F)F.[K+] [Perfluorohexane-1-sulphonic acid – potassium salt]
Settings	concentration in brain [ng/g]	concentration in kidney [ng/g]	concentration in liver [ng/g]
[19]	–	–	14300
[20]	1390	–	–
[21]	–	4040	–
[23]	–	10000	–

concentration in kidney [ng/g], [22]
Settings	3 h	6 h	12 h	24 h	48 h	96 h	192 h	528 h	1200 h
Female, F344	29100	37500	41400	38500	–	–	16300	12700	–
Female, Harlan Sprague Dawley	29000	39200	26200	17200	7840	5860	2010	–	–
Male, Harlan Sprague Dawley	–	–	–	–	–	–	–	–	5590

c1ccncc1 [Pyridine]
Settings	concentration in plasma [ng/mL]
[24]	18400
[25]	3970

OCC(Cl)(Cl)Cl [trichloroethanol]
[26]
Settings	concentration in urine [ng/mL]
24 h	129000
48 h	115000
72 h	155000
96 h	205000
120 h	154000

concentration in urine [mg/kg], [27]
Settings	2.667 h	6.667 h	10.67 h	19.67 h
1348 mg	158	161	79.7	65.3
1681 mg	125	236	136	131
3907 mg	186	258	154	168
